Diaph act CS: counter-screen for diaphorase-based assays: diaphorase activators and chemical reducers; Diaphorase/resazurin coupled assay, resorufin fluorescence, 16 min; active compounds read high; 1 = vehicle wells, 0 = NADH-free wells; activation factor at 20 µM; 0.005% of 190,000 active; AID 1229;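 active means diaphorase activity raised at least twofold by the compound at 20 µM; inactive means activation factor below 2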
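Material: Purified diaphorase enzyme from Clostridium kluyveri | Buffer or medium: 50 mM HEPES pH 7.4 with 4.542 mM MgCl2, 0.005% Tween 20 | Times: 16 min enzyme reaction, ambient temperature | Signal: Red resorufin fluorescence at 544/590 nm excitation/emission | Measure: Increased resorufin signal from activators or reducing compounds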
KCC2 mod: KCC2 (human) Cl- transport modulation. B-score of Tl+ flux slope (higher = more flux/activation; lower = inhibition) at 10 µM. AID 1456. 2.2% of 190,000 active. Q9H2X9. KCC2 cells, thallium flux FluoZin-2 fluorescence;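 active means thallium flux slope and its plate-corrected score both differing from the plate sample mean at a set confidence after two filtering rounds, in either direction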;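 further: slope of fluorescence scaled to starting intensity during 10 to 20 s after thallium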
Diaph inh CS: diaphorase inhibition or chemical oxidation counter-screen; inhibition, % at 20 µM; diaphorase resazurin-to-resorufin fluorescence, NADH, 16 min; bacterial (C. kluyveri) enzyme, not human; 0.69% of 190,000 active;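 active means primary screen inhibition at 20 µM above a set limit, cut at about 50% in these data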;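 further: plate controls were DMSO with full reaction for no effect and wells lacking NADH for full effect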
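Detection: fluorescence of resorufin formed from resazurin, Ex 544/Em 590 nm; test system: Clostridium kluyveri diaphorase enzyme; amount: 0.14 U/mL diaphorase, enzyme working solution; times: 16-min room-temperature incubation before reading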
ROMK mod: human ROMK K+ channel modulation, primary screen; Tet-inducible ROMK, thallium flux fluorescence; actives lie on both sides; AID 1918; B-score at 10 µM; 2% of 130,000 active;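 active means signal ratio slope over the read window, or its plate-corrected B-score, at least 3 SD from the plate mean, either direction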;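 further: B-score of the F/F0 ratio slope over 7 to 12 s after thallium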
Target sequence (P48048 whole entry, looked up): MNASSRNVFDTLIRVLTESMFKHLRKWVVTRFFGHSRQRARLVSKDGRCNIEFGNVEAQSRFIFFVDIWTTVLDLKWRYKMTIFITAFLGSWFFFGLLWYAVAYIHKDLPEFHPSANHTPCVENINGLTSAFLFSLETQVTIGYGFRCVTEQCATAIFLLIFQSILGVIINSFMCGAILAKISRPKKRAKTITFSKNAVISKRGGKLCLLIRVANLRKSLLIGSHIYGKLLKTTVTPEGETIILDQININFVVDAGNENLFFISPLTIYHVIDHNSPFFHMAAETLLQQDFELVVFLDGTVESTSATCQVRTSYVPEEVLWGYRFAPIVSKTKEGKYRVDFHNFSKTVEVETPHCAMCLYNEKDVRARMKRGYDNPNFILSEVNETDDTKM
Lmaj promast: Leishmania major promastigote growth inhibition; Leishmania major promastigotes, resazurin fluorescence viability; inhibition, % at 10 µM; 9% of 200,000 active; in the data active means inhibition above about 50%;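 further: promastigotes grown with compound for 44 hours at 28 °C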
WT yeast gro inh: growth inhibition of WT yeast, mitochondrial fusion screen. mitochondrial fusion phenotypic screen, WT strain. 2.1% of 190,000 active. inhibition, % at 10 µM; in the data active means inhibition above about 58%; tested in S. cerevisiae
Active calls of the source: *; i = inactive; nt = no result shown. The list is not random: actives were taken first. Their share in the collection is about 12%.

SMILES	Diaph act CS	KCC2 mod	Diaph inh CS	ROMK mod	Lmaj promast	WT yeast gro inh
CC(/C=N/NC(=O)c1ccncc1)=C\c1ccccc1	1.1	-1.3	-9.4	0.0418	1.5	-3.3
CCCCn1nnnc1NCc1cccnc1	1	0.594	3.4	0.371	-8.7	-8.7
c1ccc(CN2CCOCC2)cc1	0.9	-0.112	6.6	0.563	-4.7	-21.5
N#Cc1ccc(COC(=O)c2ccccn2)cc1	1	-0.612	2.9	-0.892	-0.9	-6.8
Cc1cc(C)c2[nH]c(=O)c(CN(Cc3cccs3)C(=S)NCC3CCCO3)cc2c1 (stereo not given)	0.8	-1.07	16.8	0.244	52.7*	39.3
CC(C)C[C@@H]1NC(=O)[C@H](CO)NC(=O)c2cc([N+](=O)[O-])cc(I)c2OCC[C@@H](C(N)=O)NC1=O	0.8	0.0263	15.3	0.493	-4.7	-7.6
CC(C)c1nc(NCc2ccccc2)c(C#N)c2c1CCCC2	0.9	-0.329	13.2	0.193	1.6	-12.9
CC(C)n1c2ccccc2c2nnc(SCC(=O)OCN3C(=O)c4ccccc4C3=O)nc21	0.4	-0.147	57.0*	0.0972	-2.8	-10.0
COc1ccc2c(c1)c(=O)cc(-c1ccccc1)n2C	0.9	-1.21	6.4	0.504	-0.3	-12.7
CCc1ccc2nc3nc(C)cc(C)c3c(N)c2c1	1	-0.105	2.3	nt	100.7*	1.1
COc1ccc(C)cc1NC(=O)COC(=O)c1ccc(OCc2ccc(Cl)cc2Cl)c(OC)c1	0.9	-1.31	5.8	-0.941	34.0	1.2
Cc1ccc(-c2cc(C(F)(F)F)n3ncc(C(=O)N4CCN(C)CC4)c3n2)cc1	0.9	0.204	9.7	nt	98.7*	-6.2
O=C(Nc1cc(Cl)ccc1O)c1cc2n(n1)C(C(F)(F)F)CC(c1ccc3c(c1)OCO3)N2 (stereo not given)	0.7	-0.0401	28.0	0.0352	84.3*	34.1
CCN1CCN(C(=O)CN(c2ccccc2C)S(C)(=O)=O)CC1	0.8	nt	15.9	-0.231	-0.4	-2.3
O=C(/C=C/c1ccco1)NC(=S)NNC(=O)c1ccco1	0.7	0.509	31.0	nt	93.6*	1.7
O=C(CCl)N(c1ccccc1)C1CCCCC1	1.2	-0.476	-17.1	-1.19	88.6*	-5.2
O=C(CSc1nc2ncc(Br)cc2[nH]1)c1cccc([N+](=O)[O-])c1	0.6	-0.479	35.4	-0.887	53.8*	15.7
O=C(NNC(=O)c1c(F)cccc1F)c1ccccc1-n1cccc1	1	0.0812	-4.0	0.595	-2.4	-15.6
Cc1cccc(Cn2nc(-n3cccc3)c3c(C)cc(C)nc32)c1	0.8	0.0123	18.3	0.366	7.9	61.9*
Cc1ccc(C)c(NC(=O)CSc2nnc(-c3n[nH]c4ccccc34)o2)c1	0.9	-1.13	14.5	-0.0745	59.8*	-1.9
COCCNC(=O)/C(C#N)=C/c1c(N2CC(C)OC(C)C2)nc2ccccn2c1=O (stereo not given)	0.8	0.539	22.7	-0.412	-4.2	-2.8
CCOc1ccc(NC(=O)c2cc3cc4ccc(C)cc4nc3o2)cc1	0.9	0.149	5.1	0.111	1.6	-3.0
Cc1ccccc1NS(=O)(=O)c1cc(C(=O)Nc2cccc(N(C)S(C)(=O)=O)c2)ccc1C	0.7	nt	29.9	nt	96.9*	4.9
NC(=O)NC(=O)COC(=O)c1cccc(S(=O)(=O)N2CCCCCC2)c1	nt	0.833	nt	nt	nt	nt
Cn1cc([N+](=O)[O-])c(C(=O)Nc2ccn(Cc3c(F)c(F)cc(F)c3F)n2)n1	1.1	0.0262	-6.9	0.454	-2.7	-6.7
SMILES	Diaph act CS	KCC2 mod	Diaph inh CS	ROMK mod	Lmaj promast	WT yeast gro inh
O=C1Nc2ccc(Br)cc2C12NNc1ccccc1O2 (stereo not given)	0.8	0.364	21.7	-1.21	72.9*	87.6*
Cc1ccc2nsnc2c1NC(=S)NC(=O)c1ccco1	0.9	9.29*	13.5	0.533	3.1	1.6
Cc1nc2ccc(NC(=O)c3ccc4ccccc4n3)cc2s1	1.1	0.282	-7.3	0.518	4.7	-1.4
CC(C)C(=O)Nc1cc(S(=O)(=O)Nc2ccc(Cl)cc2)ccc1Cl	0.7	0.8	26.1	nt	-1.1	73.8*
Clc1ccccc1OCCCCN1CCCC1	0.9	1.47	11.3	0.146	96.4*	-1.8
O=C(NNC(=S)NCCc1ccccc1)c1ccc(Br)s1	1	-0.704	1.8	0.482	0.5	3.4
O=C(Cn1cc([N+](=O)[O-])cn1)Nc1cccnc1	1	-0.00322	2.2	0.079	-3.5	-8.0
O=C(/C=C/c1ccccc1)c1ccc2c3c(cccc13)CC2	0.8	1.19	17.4	nt	71.2*	9.1
Cc1ccc(NS(=O)(=O)c2cc(NC(=O)c3ccc4c(c3)NC(=O)CS4)ccc2Cl)c(C)c1	0.9	-1.05	10.7	-0.654	86.7*	14.5
Cc1cc(C(=O)Nc2nc(-c3ccccn3)cs2)ccc1[N+](=O)[O-]	0.8	2.75	16.0	-0.409	100.4*	62.5*
COC(=O)c1ccc(=O)n(CC(=O)c2ccc(Cl)cc2)c1	0.9	-0.0924	5.0	-0.596	-1.3	0.1
C#CCNC(=O)C1=C[C@@H](C)C[C@@H](OCc2ccc(CO)cc2)O1	0.9	-0.432	6.4	nt	-0.5	-0.5
Cc1ccc(NC(=O)c2ccccn2)c(Br)c1	0.9	-0.965	10.0	1.16	0.2	28.8
Cc1cc(C(=O)C(C)OC(=O)C2=NNC(=O)CC2)c(C)n1-c1ccc(OC(F)F)cc1 (stereo not given)	0.8	0.0412	22.3	-0.0586	99.5*	-17.4
N#C/C(=C\c1ccc(Sc2ccc(Cl)cc2)o1)c1nc2ccccc2[nH]1	0.8	-0.166	21.6	-1.1	60.2*	51.8
CN(C)C=Nc1ncc2c3ccccc3n(CCN(C)C)c2c1C#N	0.9	nt	8.0	0.375	98.0*	2.1
COc1cccc(/C=N/Nc2nc(-c3cccnc3)nc3ccccc23)c1	nt	-0.0012	nt	nt	nt	nt
O=C(N/N=C/c1ccc([N+](=O)[O-])s1)c1ccncc1	0.9	1.14	6.5	nt	100.4*	-12.4
CCc1nc2ccccc2nc1N1CCN(S(=O)(=O)c2ccccc2)CC1	nt	-1.48	nt	nt	nt	nt
COc1cccc(NC(=O)N(C2CCCCC2)C(C)c2cccs2)c1 (stereo not given)	0.9	0.385	14.2	nt	12.3	10.8
